Converted amounts (≈) assume the structure as drawn.
Experiments:
[1] = target: T1, Transient receptor potential cation channel subfamily V member 1 (Homo sapiens, UniProt Q8NER1); assay: Antagonist activity at human recombinant TRPV1 expressed in human 1321N1 cells assessed as inhibition of capsaicin-induced calcium influx by FLIPR assay; format: functional, cell-based
Procedure, shortened: (§1)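 Ca2+ influx in 1321N1 cells stably expressing recombinant human or rat TRPV1, grown to confluency, loaded with fluo-4 AM (2 µM in D-PBS) 1–2 h at 23 °C, washed. Compound (11-point half-log range, D-PBS) added at 10 s, capsaicin 3 min later. FLIPR fluorescence read over 240 s; peak increase minus baseline as % of 0.05 µM capsaicin control; four-parameter logistic fit for IC50; mean of ≥2 experiments in triplicate.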

[2] = Ratio of drug level in brain to plasma in po dosed Sprague-Dawley rat; format: ADME, organism-based
Procedure, shortened: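 Male Sprague–Dawley rats (200–320 g), group-housed with free food and water, fasted 16 h before oral dosing. Compound given po in 10% ethanol, 20% polysorbate-80 and 70% PEG-400. Drug concentrations in brain and plasma were expressed as a [brain]:[plasma] ratio.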

[3] = test system: Rattus norvegicus; assay: Analgesic activity against complete Freund's adjuvant-induced thermal hyperalgesia in po dosed Sprague-Dawley rat assessed as paw withdrawal latency; format: functional
Procedure, shortened: (§2)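 Male Sprague–Dawley rats (200–320 g), food withdrawn 16 h before oral dosing. Right hindpaw injected with 150 µL of 50% CFA in saline. Thermal hyperalgesia measured 48 h later as radiant-heat paw withdrawal on a 30 °C glass surface after 30 min habituation. Vehicle: 10% ethanol, 20% polysorbate-80, 70% PEG-400. Single-dose testing used 30 µmol/kg po, n = 6/group, versus vehicle.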

[4] = test system: Rattus norvegicus; assay: Antinociceptive activity against hyperalgesia in po dosed rat Chung neuropathic pain model; format: functional
[5] = test system: Rattus norvegicus; assay: Analgesic activity against complete Freund's adjuvant-induced thermal hyperalgesia in Sprague-Dawley rat assessed as paw withdrawal latency at 30 umol/kg, po; format: functional; procedure, shortened: as §2
[6] = Plasma concentration in po dosed Sprague-Dawley rat after 1 hr; format: ADME, organism-based
[7] = target: T1, Transient receptor potential cation channel subfamily V member 1; assay: Antagonist activity at human recombinant TRPV1 expressed in human 1321N1 cells assessed as inhibition of N-arachidonoyl-dopamine-induced calcium influx by FLIPR assay; format: functional, cell-based
Procedure, shortened: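 FLIPR fluo-4 Ca2+ influx in 1321N1 cells stably expressing human TRPV1, with 3 µM NADA as the stimulus. Compound is added before agonist challenge. Peak fluorescence increase over baseline is fit to a four-parameter logistic curve to give IC50.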

[8] = target: T1, Transient receptor potential cation channel subfamily V member 1; assay: Antagonist activity at human recombinant TRPV1 expressed in human 1321N1 cells assessed as inhibition of pH 5.5-induced calcium influx by FLIPR assay; format: functional, cell-based
Procedure, shortened: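 Fluo-4 FLIPR Ca2+ assay in 1321N1 cells stably expressing human TRPV1, stimulated by low pH (pH 5.5) after compound preincubation. Peak fluorescence rise minus baseline is fit by a four-parameter logistic equation to give IC50.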

[9] = target: Transient receptor potential cation channel subfamily V member 1 (Rattus norvegicus, UniProt O35433); assay: Antagonist activity at rat TRPV1 expressed in human 1321N1 cells assessed as inhibition of capsaicin-induced calcium influx by FLIPR assay; format: functional, cell-based; procedure, shortened: as §1
[10] = species: Rattus norvegicus; assay: Nocifensive activity against capsaicin-induced neuropathic pain in rat; format: functional
[11] = test system: Rattus norvegicus; assay: Analgesic activity against complete Freund's adjuvant-induced mechanical allodynia in po dosed Sprague-Dawley rat; format: functional
[12] = species: Rattus norvegicus; assay: Analgesic activity against capsaicin-induced secondary mechanical allodynia in rat; format: functional
[13] = species: Rattus norvegicus; assay: Analgesic activity against monosodium iodoacetate-induced osteoarthritis in rat; format: functional
[14] = species: Rattus norvegicus; assay: Analgesic activity against skin incision-induced acute thermal hyperalgesia in Sprague-Dawley rat; format: functional
Procedure, shortened: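 Under halothane (2–3%) anesthesia, a left hind paw plantar incision was made aseptically in male Sprague–Dawley rats. Rats recovered 2 h before thermal hyperalgesia testing.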

[15] = species: Rattus norvegicus; assay: Analgesic activity against gamma carrageenan-induced thermal hyperalgesia in Sprague-Dawley rat; format: functional
Procedure, shortened: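 Male Sprague–Dawley rats (200–320 g) received 100 µL of 1% carrageenan in saline into the right hindpaw plantar surface. Thermal hyperalgesia was tested 2 h later by radiant heat to the plantar surface in Plexiglass cubicles on a 30 °C glass floor, after 30 min habituation.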

[16] = Aqueous solubility of the compound; format: physicochemical; conditions: buffer
[17] = Apparent permeability across human Caco-2 cell membrane; format: ADME, cell-based
[18] = Solubility in PEG-400; format: physicochemical
Procedure, shortened: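 Solubility was measured in PEG-400 as an organic vehicle.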

[19] = Oral bioavailability in Sprague-Dawley rat; format: ADME, organism-based; conditions: in vivo
[20] = Half-life in po dosed Sprague-Dawley rat; format: ADME, organism-based; conditions: in vivo
[21] = target: Voltage-gated inwardly rectifying potassium channel KCNH2 (Homo sapiens, UniProt Q12809); assay: Inhibition of human ERG
Sequence of Voltage-gated inwardly rectifying potassium channel KCNH2 (Q12809 whole entry): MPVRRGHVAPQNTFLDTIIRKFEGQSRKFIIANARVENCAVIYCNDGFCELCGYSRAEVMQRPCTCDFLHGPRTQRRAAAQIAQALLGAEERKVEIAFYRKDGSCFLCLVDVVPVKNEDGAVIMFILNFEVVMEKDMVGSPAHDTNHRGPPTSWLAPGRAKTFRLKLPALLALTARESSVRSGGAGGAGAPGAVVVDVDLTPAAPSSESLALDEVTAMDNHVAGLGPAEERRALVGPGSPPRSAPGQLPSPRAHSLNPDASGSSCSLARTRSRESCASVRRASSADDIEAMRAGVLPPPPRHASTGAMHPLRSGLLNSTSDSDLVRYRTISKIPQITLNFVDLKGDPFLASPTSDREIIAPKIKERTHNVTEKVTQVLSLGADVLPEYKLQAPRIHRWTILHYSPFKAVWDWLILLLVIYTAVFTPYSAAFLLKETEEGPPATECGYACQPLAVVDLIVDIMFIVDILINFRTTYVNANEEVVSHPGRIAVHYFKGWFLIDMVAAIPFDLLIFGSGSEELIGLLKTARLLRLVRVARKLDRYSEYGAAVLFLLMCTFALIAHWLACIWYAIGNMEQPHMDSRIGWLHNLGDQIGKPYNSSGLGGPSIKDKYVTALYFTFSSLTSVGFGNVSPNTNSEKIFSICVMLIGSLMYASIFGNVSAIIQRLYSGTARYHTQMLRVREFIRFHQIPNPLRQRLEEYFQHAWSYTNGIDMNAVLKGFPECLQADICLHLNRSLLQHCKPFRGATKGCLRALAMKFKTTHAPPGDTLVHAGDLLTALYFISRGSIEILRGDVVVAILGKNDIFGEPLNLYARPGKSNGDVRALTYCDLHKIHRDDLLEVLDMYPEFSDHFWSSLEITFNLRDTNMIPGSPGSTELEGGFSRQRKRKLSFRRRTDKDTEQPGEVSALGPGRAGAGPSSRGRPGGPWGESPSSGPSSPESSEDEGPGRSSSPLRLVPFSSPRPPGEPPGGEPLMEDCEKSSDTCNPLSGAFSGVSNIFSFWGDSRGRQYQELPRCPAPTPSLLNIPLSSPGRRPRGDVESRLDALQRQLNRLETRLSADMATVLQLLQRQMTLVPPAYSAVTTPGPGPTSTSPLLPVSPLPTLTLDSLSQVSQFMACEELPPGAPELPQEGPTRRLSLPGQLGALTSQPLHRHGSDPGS

T1 sequence (Q8NER1 whole entry): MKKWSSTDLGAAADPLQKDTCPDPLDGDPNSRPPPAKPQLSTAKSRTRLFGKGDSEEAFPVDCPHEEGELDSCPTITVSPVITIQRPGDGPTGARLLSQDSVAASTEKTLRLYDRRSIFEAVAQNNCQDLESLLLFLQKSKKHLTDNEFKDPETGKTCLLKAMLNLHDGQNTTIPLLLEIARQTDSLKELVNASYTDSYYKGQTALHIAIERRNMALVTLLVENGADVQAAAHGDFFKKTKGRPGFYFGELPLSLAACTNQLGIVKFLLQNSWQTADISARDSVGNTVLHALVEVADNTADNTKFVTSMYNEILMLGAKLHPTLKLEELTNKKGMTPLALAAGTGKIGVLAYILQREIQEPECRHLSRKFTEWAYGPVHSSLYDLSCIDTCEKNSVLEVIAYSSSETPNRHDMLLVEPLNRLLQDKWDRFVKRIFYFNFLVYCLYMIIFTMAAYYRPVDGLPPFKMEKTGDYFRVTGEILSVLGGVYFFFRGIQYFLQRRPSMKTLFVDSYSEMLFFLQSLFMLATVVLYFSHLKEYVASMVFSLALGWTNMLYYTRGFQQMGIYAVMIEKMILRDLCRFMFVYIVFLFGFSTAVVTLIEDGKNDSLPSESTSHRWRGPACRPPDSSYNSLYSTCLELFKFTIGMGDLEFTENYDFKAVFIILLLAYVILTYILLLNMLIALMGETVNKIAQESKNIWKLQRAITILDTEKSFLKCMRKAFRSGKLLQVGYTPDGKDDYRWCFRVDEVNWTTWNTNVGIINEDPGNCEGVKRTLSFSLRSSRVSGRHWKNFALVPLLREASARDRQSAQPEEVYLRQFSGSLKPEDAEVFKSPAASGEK
Sequence of Transient receptor potential cation channel subfamily V member 1 (Rattus norvegicus, UniProt O35433) (O35433 whole entry): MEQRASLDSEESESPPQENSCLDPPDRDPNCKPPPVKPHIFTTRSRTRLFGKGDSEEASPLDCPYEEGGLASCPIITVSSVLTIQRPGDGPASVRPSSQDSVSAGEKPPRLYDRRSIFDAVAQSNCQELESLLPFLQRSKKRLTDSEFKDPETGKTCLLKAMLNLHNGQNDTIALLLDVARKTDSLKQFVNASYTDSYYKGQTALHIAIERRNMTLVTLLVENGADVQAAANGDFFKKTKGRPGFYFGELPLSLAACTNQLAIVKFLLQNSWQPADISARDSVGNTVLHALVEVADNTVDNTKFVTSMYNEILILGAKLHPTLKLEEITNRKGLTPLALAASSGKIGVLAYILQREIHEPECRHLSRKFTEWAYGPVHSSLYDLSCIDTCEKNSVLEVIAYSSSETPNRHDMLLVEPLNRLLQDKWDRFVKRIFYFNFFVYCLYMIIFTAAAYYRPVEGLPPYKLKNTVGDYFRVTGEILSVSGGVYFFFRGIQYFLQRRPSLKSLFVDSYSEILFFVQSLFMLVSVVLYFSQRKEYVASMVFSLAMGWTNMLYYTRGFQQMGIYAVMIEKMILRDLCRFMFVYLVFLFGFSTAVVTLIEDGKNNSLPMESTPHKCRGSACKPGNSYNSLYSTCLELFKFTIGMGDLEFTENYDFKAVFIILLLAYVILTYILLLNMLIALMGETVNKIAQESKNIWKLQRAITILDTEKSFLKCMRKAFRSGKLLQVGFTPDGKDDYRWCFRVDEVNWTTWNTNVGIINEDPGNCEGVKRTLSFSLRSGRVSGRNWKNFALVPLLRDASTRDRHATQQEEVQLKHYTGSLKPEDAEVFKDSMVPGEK

Row | Structure (SMILES) | IC50 [1] [nM] | Efficacy [5] [%] | other results
1 | CC(C)(C)c1ccc(NC(=O)c2ccc(-c3ccccn3)cc2)cc1 | 42 |  | 
2 | CC(C)(C)c1ccc(NC(=O)N2CCN(c3ncccc3Cl)CC2)cc1 |  |  | Kp [2]: 5; ED50 [3]: 8 µmol/kg; ED50 [4]: 8 µmol/kg
3 | O=C(Nc1ccc(S(=O)(=O)C(F)(F)F)cc1)C1=CCN(c2ncccc2C(F)(F)F)CC1 | 24 | 58 | Kp [2]: 1.5; ED50 [3]: 12 µmol/kg; ED50 [4]: > 300 µmol/kg; concentration at 1 h [6]: 200 ng/mL; IC50 [7]: 20.2 nM; IC50 [8]: 14 nM; IC50 [9]: 17 nM; ED50 [10]: 10 µmol/kg; ED50 [11]: 76 µmol/kg; ED50 [12]: 40 µmol/kg; ED50 [13]: 8 µmol/kg; ED50 [14]: 20 µmol/kg; ED50 [15]: 25 µmol/kg; solubility [16]: 0.033 µg/mL (≈ 6.88e-05 mM); Papp [17]: 28.5 ×10⁻⁶ cm/s; solubility [18]: > 100 mg/mL
4 | CC(C)(C)c1ccc(NC(=O)C2=CCN(c3ncccc3Cl)CC2)cc1 | 10 |  | 
5 | COc1cccc(NC(=O)c2ccc(-c3ccccc3)cc2)c1 | 147 |  | 
6 | O=C(Nc1ccc(Cl)c(F)c1)C1=CCN(c2ncccc2Cl)CC1 | 78 |  | 
7 | O=C(Nc1ccc(Cl)cc1)C1=CCN(c2ncccc2Cl)CC1 | 33 |  | bioavailability [19]: 16%; half-life [20]: 1.7 h; Activity [21]: Active
8 | CC(C)(C)c1ccc(NC(=O)C2=CCN(c3ccccc3F)CC2)cc1 | 265 |  | 
9 | O=C(Nc1ccc(Cl)cc1)C1=CCN(c2ncccc2C(F)(F)F)CC1 | 19 | 40 | 
10 | O=C(Nc1ccc(S(=O)(=O)C(F)(F)F)cc1)C1=CCN(c2ncccc2F)CC1 | 67 | 51 | concentration at 1 h [6]: 900 ng/mL
11 | O=C(Nc1ccc(S(=O)(=O)C(F)(F)F)cc1)C1=CCN(c2nccs2)CC1 | 95 | 37 | concentration at 1 h [6]: 2100 ng/mL
12 | CC(C)(C)c1ccc(NC(=O)C2=CCN(c3ncccc3C#N)CC2)cc1 | 78 |  | 
13 | CC(C)(C)c1ccc(NC(=O)C2=CCN(c3ccccn3)CC2)cc1 | 27 |  | 
14 | CC(C)(C)c1ccc(NC(=O)C2=CCN(c3ncccc3F)CC2)cc1 | 19 |  | 
15 | CC(C)(C)c1ccc(NC(=O)C2=CCN(c3nccs3)CC2)cc1 | 14 |  | 
16 | O=C(Nc1ccc(Cl)c(Cl)c1)C1=CCN(c2ncccc2Cl)CC1 | 124 |  | 
17 | O=C(Nc1ccc(Cl)cc1C(F)(F)F)C1=CCN(c2ncccc2Cl)CC1 | 2750 |  | 
18 | CC(C)(C)c1ccc(NC(=O)C2=CCN(c3ncccn3)CC2)cc1 | 10 |  | 
19 | CC(C)(C#N)c1ccc(NC(=O)C2=CCN(c3ncccc3C(F)(F)F)CC2)cc1 | 41 | 25 | 
20 | CC(C)(C)c1ccc(NC(=O)C2CCN(c3ncccc3Cl)CC2)cc1 | 196 |  | 
21 | CC(C)(C)c1ccc(NC(=O)C2=CCN(c3ncccc3C(F)(F)F)CC2)cc1 | 6 |  | Activity [5]: 28%
22 | O=C(Nc1cccc2[nH]ncc12)N[C@@H]1CCc2cc(N3CCCCC3)ccc21 | 14 |  | Kp [2]: 0.008; ED50 [3]: 12 µmol/kg; ED50 [4]: > 300 µmol/kg; IC50 [9]: 30 nM; ED50 [10]: 10 µmol/kg; ED50 [11]: 300 µmol/kg; ED50 [12]: 165 µmol/kg; ED50 [13]: 280 µmol/kg
23 | O=C(Nc1ccc(S(=O)(=O)C(F)(F)F)cc1)C1=CCN(c2ncccn2)CC1 | 44 | 53 | concentration at 1 h [6]: 380 ng/mL
24 | O=C(Nc1ccc(C(F)(F)F)cc1)C1=CCN(c2ncccc2C(F)(F)F)CC1 | 8 | 35 | 
25 | O=C(Nc1ccc(S(=O)(=O)C(F)(F)F)cc1)C1=CCN(c2ncccc2Cl)CC1 | 41 | 63 | concentration at 1 h [6]: 280 ng/mL
26 | O=C(Nc1ccc(Cl)cc1F)C1=CCN(c2ncccc2Cl)CC1 | 618 |  | 
27 | O=C(Nc1ccc(C(F)(F)F)nc1)C1=CCN(c2ncccc2C(F)(F)F)CC1 | 42 | 61 | bioavailability [19]: 3%
28 | Cc1cccnc1N1CC=C(C(=O)Nc2ccc(S(=O)(=O)C(F)(F)F)cc2)CC1 | 35 | 53 | concentration at 1 h [6]: 960 ng/mL

From ChEMBL document CHEMBL1144162, “Tetrahydropyridine-4-carboxamides as novel, potent transient receptor potential vanilloid 1 (TRPV1) antagonists” (Bioorg Med Chem, 2008)
